Test results as given in the EternaBench riboswitch data.

Tested on: MS2 coat protein
Experiment: apparent Kd, MS2 coat protein; higher = weaker binding; RNA-MaP array; FMN 200 µM where present
Method in brief: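 The apparent Kd comes from binding curves fitted cluster by cluster, filtered, and summarised as a median. Those curves followed SNAP-549-labelled MS2 coat protein from 0.7 or 1.5 nM, doubling to 3 µM, on Illumina sequencing-chip clusters where stalled E. coli RNA polymerase had transcribed the designs, without and then with constant ligand. The buffer was 100 mM Tris-HCl pH 7.5, 80 mM KCl, 4 mM MgCl2, BSA, DTT, yeast tRNA and Tween-20, and green signal was normalised to red-channel RNA signal and control-cluster median Fmax.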

[1] = designed as: OFF switch for flavin mononucleotide, no ligand
[2] = ligand present: flavin mononucleotide, designed as: OFF switch for flavin mononucleotide
[3] = designed as: ON switch for flavin mononucleotide, no ligand
[4] = ligand present: flavin mononucleotide, designed as: ON switch for flavin mononucleotide

Row | Sequence | apparent Kd [1] [nM] | apparent Kd [2] [nM] | apparent Kd [3] [nM] | apparent Kd [4] [nM]
1 | AAAGAGCAAGGAUAUACAUGAGGAUCACCCAUGUAGUACGUGAACCAGGUUUUCCUGAGUAGAAGGUGCAGACA | 36 | 34.3 | – | –
2 | CAGCACUGUCGAGAGGAUAUGCGGUGAUGGACAUGAGGAUCACCCAUGUUAGCGACAGCAUCACGGCAGAAGGCUCUGCUGCUGC | – | – | 59.4 | 16.9
3 | UGGUUGUGAGGAUAUACGUUUUUUAACUUUUGUUUUAUAUUGUAGAAGGCACAUGAGGAUCACCCAUGUUACGU | 22.9 | 30.8 | – | –
4 | GCGUCUUAGUAGAAGGGACAUCGGCUGGUAAGCAUCAUCUCCUUCUCACAUGAGGAUCACCCAUGUCAGGAUAUACUAAGAUGC | 11.5 | 43.1 | – | –
5 | AAAACAUGAGGAUCACCCAUGUAAAGAUCGGUUAAUGAAAGUGAGGAUAUACAAAAUUUUAUAGAGUAGAAGGCACUGGGUACA | – | – | 28.7 | 30.1
6 | GGUCCUUCUGUUAGGAUAUGCUAUGGGCUUCCGCAGUAGAAGGAACAUGAGGAUCACCCAUGUCCGAUGCCGUA | – | 121 | – | –
7 | GGUCGUCAAGUCAGGAUAUCGUUUAGUCGGUGUAACGAGAAGGGACAUGAGGAUCACCCAUGUCGUCUCAUCAG | 18.8 | 25.8 | – | –
8 | ACCUUCAAAGGAUAUGCGACUGGACGCCUUGCCAUGUAUAGACAUGAGGAUCACCCAUGUAGAAGGUUGGAGGA | 30.7 | 47.7 | – | –
9 | UAGAUUUAUGUAGGAUAUACAUUUUUUAUGUAUGUAGAAGGACAUGAGGAUCACCCAUGUAAAUAAAUAUUAAAUAUCAUAAUU | 30.4 | 23.8 | – | –
10 | CGUAAGCAAGGAUAUACAUGAGGAUCACCCAUGUAGCUUUGCUUCGUGGGCACAACAUGUAGAAGGUGCGAAAA | 15.3 | 13.3 | – | –
11 | GGUGCACGCACAGGAUAUCCGGCGGAGCUCGUCGGAGAAGGGUGACAUGAGGAUCACCCAUGUACGUGCAGCCAAGUUUGAGAG | – | – | 66.9 | 39.3
12 | UGAACUAUGUAGAAGGCCCACAUUAAUAUGUAGGGAGGAUAUACAUGAGGAUCACCCAUGUGAAGAGCAAGAGGAUUUAACAGA | 23.9 | 106 | – | –
13 | AGUAAGAUGCAGAAGGUGUCAGCGAGAGCUGCGACAUGAGGAUCACCCAUGUGUCGGUGACGACGCAAGGAUAUGCAUCUUACA | – | – | 138 | 56.6
14 | AACGUCGAAGGAUAUACAUGAGGAUCACCCAUGUGGGACCUGUAGUCUCACCCAUCGUGUAGAAGGUUGAGGCA | 32.2 | 29.7 | – | –
15 | AUACUCAAUGAAGGAUAUCUCAGCAUAAACCUGAGAGAAGGUCAUUGUUACAUGAGGAUCACCCAUGUUGUAGUUAAUGGGUAA | 504 | 573 | – | –
16 | UUAAAUCAUGUAGGAUAUGCAUGGCGAAGCUACGCAGAAGGACAUGAGGAUCACCCAUGUUAUAGCGUCCGAUAAAGGAUGCAA | 85.1 | 225 | – | –
17 | UGCUGACAAGGAUAUACUCGGGAUGCUAGUCGCGCAGUUGCACAUGAGGAUCACCCAUGUAGAAGGUGUCAGUA | 169 | 210 | – | –
18 | UGUAAUAUUAUAGGAUAUGGUUACGAUACGUAACCAGAAGGGUGAUUAUACUAUAAUCUAUACAUGAGGAUCACCCAUGUUUAU | – | – | 205 | 110
19 | CGAUAUAUGAAGGGCGAACGCGCACAUGAGGAUCACCCAUGUAGAAGGCGGUCCGCAACGCGGAUCGAGGAUAUAUAGUAUACG | 27.5 | 30.7 | – | –

Row | Sequence | apparent Kd [1] [nM] | apparent Kd [2] [nM] | apparent Kd [3] [nM] | apparent Kd [4] [nM]
20 | CUAAAUCAUGUAGGAUAUCGAUUGCGUCGCGAUCGAGAAGGACAUGAGGAUCACCCAUGUCAGAACGUCUGCGUUCAGACGUUG | 48.5 | 361 | – | –
21 | AAUAUGAGCUGGUUUAAAACUCAAACAUGAGGAUCACCCAUGUAGGAUAUCAGCACGAUAAGUGCUGAGAAGGACAUCCAGCUC | 15 | 18.9 | – | –
22 | AACGAGCUAGGAUAUGCACGGAAAAGCGUGGUCACUUAUGGACAUGAGGAUCACCCAUGUAGAAGGAGCGACGC | 22.5 | 18.9 | – | –
23 | ACAUGAGGAUCACCCAUGUACAUGGGUUUAAUUGUGUGUUACUAGGAUAUGUAUUUGAAUUUACAACAGAAGGAGUAUUACUGU | 621 | 179 | – | –
24 | UGGUACAAGGGAGGAUAUGGGAAGAUACAUGAGGAUCACCCAUGUUUAAGAAUGCCGAGAGGCAACUAGAAGGCCCUAGUACCU | – | – | 506 | 20.4
25 | ACAAGAUCAGGAUAUACAUGAGGAUCACCCAUGUAUAUCAAAAAAGGGCCUUCUACAUGUAGAAGGGAUCUUGU | 13.1 | 12.1 | – | –
26 | AGCUGGUGACAGCAUCCAUCAAAACAUGAGGAUCACCCAUGUAGAAGGCUGUACGGUUACCGUACAGAGGAUAUACAAUGAUGC | 13.8 | 31.8 | – | –
27 | UUUACAUGAGGAUCACCCAUGUAUAGAACGGUUAAUUAAAGUGAGGAUAUACAUAAUUUUAUAUUGUAGAAGGCACUGGGUACA | – | – | 14.3 | 17.5
28 | CGAUAAAGGUGAGGAUAUGAGAAUAGAAAGAAAUCAGAAGGCACACAUGAGGAUCACCCAUGUGAGUUCUCGAGAUUACAUGGU | 15.5 | 17.9 | – | –
29 | AGAUGACGAUGUUAUCUUCGUCGGACAUGAGGAUCACCCAUGUAGGAUAUGCUACUCAAAGAGUAGCAGAAGGACAUGUGUCUU | 37.4 | 245 | – | –
30 | CCGGCUGCUGUGAGGAUAUGCCUGUGGGUCCGCGGGCAGAAGGCACAUGAGGAUCACCCAUGUCCUGCGGUCCC | 27.1 | 28.3 | – | –
31 | GCCGGUUCCCUAGGAUAUGUACAUGAGGAUCACCCAUGUGCUUCUAGAGCCGGAGCAGGGCAUGUACAGAAGGAGGGUCGACCC | 6.47 | 7.39 | – | –
32 | UAGAUGGGAGGAUAUGCGUAGAUGCGGAUUCGUGUGGUGCUACAUGAGGAUCACCCAUGUAGAAGGCCCGUCUU | 14.4 | 22 | – | –
33 | GCAUCCAAAGUGAGGAUAUACCUCUGGAUACAUAGGUAGAAGGCACAUGAGGAUCACCCAUGUUCCUAGGAUGC | 31.6 | 43.1 | – | –
34 | UAUAUGUCAGGAUAUCGAUUGGAAUGGAAUUUAGUUUUGGUCGAGAAGGGACAUGAGGAUCACCCAUGUUUUUC | 38.7 | 215 | – | –
35 | AAAAAACAAGGAUAUACGGAUGAAGAUUGUCUUAAUUUUUGACAUGAGGAUCACCCAUGUAGAAGGUGUUAAAA | 198 | 342 | – | –
36 | ACUGUGCAUUAGAAGGGUGCGCGGCAAUCGCGCACAGGAUAUGAUGACAUGAGGAUCACCCAUGUCUGUGUUACCUGGGUGUCG | 19.1 | 135 | – | –
37 | GCAUCCAAAGUGAGGAUAUACCUCUGGAUACAGAGGUAGAAGGCACAUGAGGAUCACCCAUGUUCCUAGGAUGC | 15.3 | 74.2 | – | –
38 | UCGGCGCGAGGAUAUGCGGCUGCUGCUUCGGGCCGUGGCGUACAUGAGGAUCACCCAUGUAGAAGGCGCGCCGC | 13.1 | 14.1 | – | –

Row | Sequence | apparent Kd [1] [nM] | apparent Kd [2] [nM] | apparent Kd [3] [nM] | apparent Kd [4] [nM]
39 | CUGGGAUCAGUAGGAUAUGCCGGACAUGAGGAUCACCCAUGUAAGGCGUGCUUCCCUCGCGUGCGGCAGAAGGGCUGCAUCACA | 32.7 | 35.4 | – | –
40 | UUGAAGAAUUAAGGAUAUUGAAUACAUAUGUUAAACAUGAGGAUCACCCAUGUGGGUUGCGGUAUCGAGAAGGUAAAUUACUAG | – | – | 83 | 78.7
41 | GAGUGACAUGAGGAUCACCCAUGUGAGGAUAUCGGCCGGACCUUGUUAGCUUCCACCGCGAGAAGGCACAUCGG | 23.3 | 27.9 | – | –
42 | CAAAGUUGGUAAGGAUAUCCCACAUUAUUCUGACCCGUGCAAGCUACAUGAGGAUCACCCAUGUGGGAGAAGGUGCGUUAAAGC | 372 | 219 | – | –
43 | GGAAUGAGGCAGGAUAUGGGAGGGAGGACCGGACCAGAAGGGUUGACAUGAGGAUCACCCAUGUAGAGAUCCUC | 1060 | 724 | – | –
44 | GAGCGGGAAACAUGAGGAUCACCCAUGUGAUGAAUCCUCACAUAGGAUAUCCACACGAGAAGUGUGGAGAAGGAUGACCCGGUC | 1120 | 1700 | – | –
45 | GUCCGGAGGGAGAAGGGCUAGGAGGUCCAGCUUAUGUGUGUUGCAACAUGAGGAUCACCCAUGUAGCAGGAUAUCCCUUGUACA | 52.1 | 219 | – | –
46 | AUCCGGAAUGUUAGGAUAUCUUGGCGCCUGUGCUUGGAGAAGGGACAUGAGGAUCACCCAUGUCCUCUCGGAAA | 13.1 | 14.9 | – | –
47 | UAAUAAUUAUGAGGAUAUAUACAACAUGAGGAUCACCCAUGUACCCAUGUAGUAGAAGGCAUAUUUUUAGUUAAUAACACAACU | – | – | 71.3 | 30
48 | GACUCGCGCACAGGAUAUCCACGGAGCGGACGCGGAGAAGGGUGACAUGAGGAUCACCCAUGUACGUGAGUCUAGAUCACUUCC | – | – | 76.8 | 22.5
49 | GUAACAUGAGGAUCACCCAUGUAUAGAACGCUUAAUAGAUCUGAGGAUAUACUAGAAUUUACGUAGUAGAAGGCAGUGGGUACA | – | – | 35.9 | 26.9
50 | GGUCCACAUGAGGAUCACCCAUGUCAGGAUAUACACGGCACUAUAAUAAGUGCCACCCGUAGAAGGGACGCUGG | 17.2 | 38.5 | – | –
51 | CAGCUGAAUGUGAGGAUAUUACGAGCUUCGGCUCGUGAGAAGGCACAUGAGGAUCACCCAUGUCUCAACAGCUG | 38.5 | 540 | – | –
52 | UUGUUGUAUGUAGGAUAUGCGUGUUAUUAUUAUGCAGAAGGACAUGAGGAUCACCCAUGUAUAUUAUUAUUAUAUGUUAUAUAU | 25 | 23.9 | – | –
53 | AAGUCUGGACGAGGAUAUCAGUUGUAUCUGGCGUCAACAUGAGGAUCACCCAUGUUGCUAUAGGGUGAGAAGGCGUUUGGGCAA | – | – | 92.6 | 22.8
54 | CUAGCAACAUGAGGAUCACCCAUGUAGGAUAUCGCUAUUGUAAUCAUGAAACAUGAUUACAAUAGCGAGAAGGACAUAUGCUAA | 7.96 | 10.8 | – | –
55 | AAAACACAUGAGGAUCACCCAUGUGAGGAUAUGUCCAUGCUCGGCAAACCGGGCAUGGACAGAAGGCACAUAAA | 45 | 46.7 | – | –
56 | AGGAGGUCAGGAUAUGCUGCUCGUCACUUGCGUGAUGAGUAGCAGAAGGGACAUGAGGAUCACCCAUGUAAAAA | 52.6 | 88.7 | – | –
